KCC2 mod: KCC2 cotransporter modulators, thallium flux, primary screen, cell-based, HEK293 KCC2, FluoZin-2 fluorescence, MLSMR; Solute carrier family 12 member 5 (Homo sapiens), Q9H2X9; KCC2 cells, thallium flux FluoZin-2 fluorescence; B-score of Tl+ flux slope (higher = more flux/activation; lower = inhibition) at 10 µM; hit rate 2.2% among 190,000; AID 1456, 2008;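 active = thallium flux slope and its plate-corrected score both differing from the plate sample mean at a set confidence after two filtering rounds, in either direction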;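 note: slope of fluorescence scaled to starting intensity during 10 to 20 s after thallium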
Autophagy mod: autophagy modulators in MEF cells, primary screen, imaging, high-content, MEF GFP-LC3 | MEF GFP-LC3 puncta imaging; test concentration mostly 10 µM | calls only at 10 µM (by protocol) | hit rate 0.98% among 190,000;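 active = percentage of spot-positive cells more than 3 SD above its plate mean, without a fluorescence outlier flag or 80% toxicity; inconclusive = no clear call, values can overlap the other calls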;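 note: spot-positive cell cutoff set from DMSO-treated cells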
Ins promoter up: insulin promoter activators in MIN6 cells, imaging, high-content screening, mouse beta cells. hit rate 0.3% among 190,000. MIN6 insulin promoter-GFP reporter; hits give high values. z-score at 5 µM;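 active = z-score above 3 at 5 µM with at least 500 cells counted in the well; inconclusive = wells under 500 cells, flagged as cytotoxic or low count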
SKKanGAS inh: S. pyogenes SKKanGAS growth inhibitors in kanamycin, primary screen, streptokinase expression inhibitor project, SKKanGAS strain, BacTiter-Glo luminescence; 6 h; inhibition, % at 7.5 µM; hit rate 1.3% among 300,000; AID 1662, 2009;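 active = mean replicate score, as percent of positive control median, at least 50; inconclusive = mean below 50 but one replicate at or above 50; inactive = mean and every replicate below 50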;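 note: strain carries kanamycin resistance gene driven by streptokinase promoter and grows in 40 µg/ml kanamycin; loss of luminescence reflects streptokinase promoter inhibition or plain growth inhibition; 0% = median of DMSO wells and 100% = positive control at its reference dose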
WT yeast gro inh: growth inhibition of WT strain, primary screen, mitochondrial fusion inhibitor project, WT and mutant strains, chemical genetic; mitochondrial fusion phenotypic screen; inhibition, % at 10 µM; hit rate 2.1% among 190,000; AID 1362, 2008; in the data active = inhibition above about 58%; tested in S. cerevisiae
Rad51 HR inh: human RAD51 strand exchange inhibitors, primary screen, biochemical, fluorescence; DNA repair protein RAD51 homolog 1 (Homo sapiens), Q06609; hRad51 DNA strand exchange, fluorescence dequenching; inhibition, % at 10 µM; hit rate 0.085% among 200,000;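 active = inhibition above 40% at the single screening dose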;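 note: 0% = DMSO control wells and 100% = blanks with heterologous ssDNA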
Target sequence (Q06609 whole entry, looked up): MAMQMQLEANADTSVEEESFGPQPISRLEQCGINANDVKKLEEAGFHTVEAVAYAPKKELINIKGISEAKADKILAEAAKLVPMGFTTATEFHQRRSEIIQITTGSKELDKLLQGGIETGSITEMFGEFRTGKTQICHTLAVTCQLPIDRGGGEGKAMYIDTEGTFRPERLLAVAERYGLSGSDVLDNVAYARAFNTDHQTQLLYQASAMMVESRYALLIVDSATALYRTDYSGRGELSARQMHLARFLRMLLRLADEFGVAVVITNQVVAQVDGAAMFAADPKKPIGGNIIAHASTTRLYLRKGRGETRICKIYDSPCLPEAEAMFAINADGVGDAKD
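Test system: preformed human Rad51 ssDNA filaments. Compound dosing: single dose, 10 µM final compound. Incubation: filaments 15 min 37 °C, then compound 30 min. Technique: FRET fluorescence dequenching, excitation 485 nm, emission 520 nm. Read-out basis: percent inhibition from fluorescence, normalised to plate control and blank means. Benchmarks: plate controls and plate blanks.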
* hit, by the source's call; i = inactive; ? = inconclusive; . = no result shown; + = active, no number. Most compounds without a hit are left out; they make up all but 4.2% or so of the library.

SMILES	KCC2 mod	Autophagy mod	Ins promoter up	SKKanGAS inh	WT yeast gro inh	Rad51 HR inh
Cc1ccc2nc(-c3ccc(NS(C)(=O)=O)cc3)cc(-c3ccccc3)c2c1	.	i	2.43	25.8	3.1	-7.4
CCOc1ccc(NC(=O)NNC(=O)C(C)Oc2ccccc2OC)cc1 (centres undefined)	.	.	.	2.9	.	.
Oc1ccc(Cl)cc1/C=C/c1ccc2cccc(O)c2n1	-0.0832	i	.	-39.4	71.3*	-22.5
O=C(CN1C(=O)CSc2ncccc21)Nc1cccc(Cl)c1	.	.	.	5.5	.	.
Cc1onc(-c2ccccc2)c1C(=O)Nc1ccccc1NC(=O)c1c(-c2ccccc2)noc1C	.	.	.	-7.1	.	.
O=C(CCCOc1ccc(Cl)cc1Cl)N1CCc2ccccc2C1	-0.0346	i	.	21.6	79.6*	4.4
O=[N+]([O-])c1ccc2cn(-c3ccccc3)nc2c1	-1.21	i	0.04	4.0	11.8	11.4
Oc1c(C(Nc2nccs2)c2ccc(C(F)(F)F)cc2)ccc2cccnc12 (centres undefined)	2.4	i	.	91.0*	20.5	.
CCOC(=O)C1(C(=O)OCC)CC1c1ccccc1 (centres undefined)	0.124	i	-0.53	3.4	7.4	57.8*
COc1ccc(C(=O)NCC(=O)OCC(=O)N2N=C(c3ccc(Cl)cc3)CC2c2ccco2)cc1OC (centres undefined)	-0.448	i	-1.47	75.9*	3.1	24.0
O=C(Cc1ccccc1)Nc1ccccc1C(=O)NCC1CCCO1 (centres undefined)	.	.	.	-1.1	.	.
Cc1cccc(N2CCN(Cc3nc(-c4cccc(Oc5ccccc5)c4)oc3C)CC2)n1	-0.502	+	0.01	17.6	34.2	6.2
O=C1NC(=S)/C(=C\c2ccc(-c3ccccc3Cl)o2)S1	25.4*	i	-0.39	114.4*	33.8	-65.2
CCc1ccc(NC(=O)c2cc(C(C)C)on2)cc1	-0.294	i	3.36*	-1.3	1.2	-2.1
S=C(NCc1ccco1)N1CCN(C(c2ccccc2)c2ccccc2)CC1	0.223	i	.	3.0	63.5*	5.3
O=C(O)CCCN1C(=O)/C(=C\C(Cl)=C\c2ccccc2)SC1=S	.	.	.	65.4*	.	.
COc1ccc(-c2cc(C(=O)Nc3ccc(S(=O)(=O)Nc4onc(C)c4C)cc3)c3ccccc3n2)cc1	.	.	-0.22	34.0	.	-4.7
Cc1ccc2c(c1)c1c(n2CC(O)CNC2CCCCC2)CCCC1 (centres undefined)	1.69	i	-2.24	-4.2	93.1*	-7.2
CCc1ccc(/C(C)=N\Nc2ccc([N+](=O)[O-])cc2)cc1	-0.132	+	1.89	-7.5	7.6	-23.8
CCC1=C[C@H]2CN(C1)Cc1c([nH]c3ccccc13)[C@@](C(=O)OC)(c1cc3c(cc1OC)N(C)[C@H]1[C@@](O)(C(=O)OC)[C@H](OC(C)=O)[C@]4(CC)C=CCN5CC[C@]31[C@@H]54)C2	.	.	.	.	.	5.6
CC(C)(C)C(=O)N1CCN(C(=O)c2ccco2)CC1	.	.	.	1.5	.	.
CC(=O)/C(=N\Nc1ccc(C)cc1)Sc1nncn1C	-0.526	+	0.01	0.0	15.6	8.5
O=C(Nc1nnc(-c2ccncc2)o1)c1cccc(N2C(=O)CCC2=O)c1	-0.617	i	-0.03	-0.7	-3.8	-4.3
Cc1cccc2nc(-c3ccccc3)nc(N[C@@H](CO)c3ccccc3)c12	0.201	i	.	-14.5	65.6*	14.9
CC1CC(C)(C)N2C(=O)C3(Nc4ccccc4S3)c3cccc1c32 (centres undefined)	.	i	.	14.4	66.8*	0.5
SMILES	KCC2 mod	Autophagy mod	Ins promoter up	SKKanGAS inh	WT yeast gro inh	Rad51 HR inh
COc1ccc(CCN2CC(C(=O)NCCc3ccccc3C)CCC2=O)cc1 (centres undefined)	.	.	.	-10.8	.	.
O=C(Cc1ccsc1)NNC(=O)c1ccc(F)cc1	.	.	.	9.8	.	.
CCc1noc(C)c1C(=O)OCC(=O)NC(=O)c1ccccc1	.	.	.	49.7*	.	.
Cc1ccc2c(c1)c1c(n2CC(O)CNC(CO)(CO)CO)CCCC1 (centres undefined)	.	i	0.71	0.7	-6.2	8.3
COC(=O)c1ccc(NC(C)C(=O)OC)c([N+](=O)[O-])c1 (centres undefined)	-0.97	i	-0.03	-7.1	-3.2	2.9
CCn1c2ccccc2c2cc(CN3CCN(Cc4cc(OC)ccc4O)CC3)ccc21	0.532	+	0.41	-11.2	59.5*	-4.0
O=C(NC1CCCCC1)N(Cc1ccccc1)Cc1ccco1	.	i	-0.85	6.9	11.7	7.8
Cc1onc(-c2ccccc2Cl)c1C(=O)Nc1sc2c(c1C(N)=O)CCC(C)C2 (centres undefined)	-2.25	i	.	24.1	68.8*	.
CCOC(=O)c1c(NC(=O)COC(=O)C2CC2C)sc(C)c1C (centres undefined)	-0.944	i	0.35	13.5	46.5	-0.3
CN1CCN(C(=S)NC(=O)/C=C/c2ccccc2)CC1	-0.82	i	1.22	-3.6	4.5	.
CCN=C1S/C(=C\c2ccc(Sc3ccc(Cl)cc3)o2)C(=O)N1CC	-0.0832	i	-1.07	-5.7	11.0	8.0
CCCn1c(=O)c(C(=O)N/N=C/c2ccccc2F)c(O)c2ccccc21	0.0404	i	0.09	14.6	-0.2	-2.2
Cc1ccc(Sc2cnn(-c3ccccc3)c(=O)c2Cl)cc1	1.18	i	-1.09	9.1	76.2*	-10.1
COc1ccc(Nc2ncnc3c2cnn3-c2ccccc2)cc1OC	0.232	.	1.52	-3.4	18.1	5.9
NNc1nc(-c2ccccc2)c2cc(Cl)ccc2n1	-0.679	.	0.09	46.8	.	.
O=C(NCCc1ccc(Cl)cc1)c1ncn[nH]1	.	i	-0.23	5.1	90.9*	0.6
CC(C)c1ccc2nc3sc(C(=O)N4CCc5ccccc5C4)c(N)c3cc2c1	-0.643	i	0.87	53.6*	16.8	-17.0
CC1CCCN(c2nc(-c3cccnc3)nc3scc(-c4ccccc4)c23)C1 (centres undefined)	-1.5	i	0.16	38.9	60.8*	3.1
O=C(NCCc1ccc(Cl)cc1)c1cc(S(=O)(=O)N2CCCCC2)c[nH]1	.	.	.	-3.4	.	.
CCCCC[n+]1ccn(C2=C([O-])c3ccccc3C(=O)/C2=N\S(=O)(=O)c2ccc(Br)cc2)c1	-0.52	.	-0.04	97.1*	.	.
Cc1ccc(/C=C/C2=Cc3c(sc(NC(=O)CSc4n[nH]c(N)n4)c3C#N)C(C)(C)C2)o1	0.546	i	-0.82	55.3*	18.6	-46.5
Cc1cccc(C(=O)OCC(=O)Nc2nnc(-c3ccccc3)o2)c1O	.	.	.	97.5*	.	.
N#Cc1c2ccc(O)cc2n2ccccc12	-4.22*	i	0.31	9.3	-13.3	-3.7
O=S(=O)(/N=C(/NC(=S)Nc1ccccc1)c1ccccc1)c1ccc(Cl)cc1	.	.	.	4.8	.	.
Cc1sc(NC(=O)C2C3C=CC(C3)C2C(=O)O)c(C(N)=O)c1-c1ccc(C(C)C)cc1 (centres undefined)	-1.58	i	0.05	52.7*	-8.9	1.7
